Legend:
Type in all cases: functional
786-0 = assay: Growth inhibition of human 786-0 cells assessed as cell growth at 10^-6 M incubated for 48 hrs by sulforhodamine B assay; settings: 786-0, 48 h, read-out: Activity
How it was run: (§1)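 Five-dose assay: five concentrations from 10-fold or ½-log serial dilutions. Cells are plated at 5,000–40,000 per well according to doubling time, grown 24 h, then exposed 48 h at 37 °C, 5% CO₂. Fixed with cold 50% TCA (final addition) for 60 min at 4 °C and stained with 0.4% SRB in 1% acetic acid. Bound dye is solubilized in 10 mM Tris base and read at 515 nm. GI₅₀ is where [(Ti−Tz)/(C−Tz)]×100 = 50, with a time-zero plate as Tz.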

SK-MEL-28 = assay: Growth inhibition of human SK-MEL-28 cells assessed as cell growth at 10^-8 M incubated for 48 hrs by sulforhodamine B assay; settings: SK-MEL-28, 48 h, read-out: Activity
[1] = Growth inhibition of human UO31 cells assessed as cell growth at 10^-7 M incubated for 48 hrs by sulforhodamine B assay; settings: UO-31, 48 h, read-out: Activity
[2] = Growth inhibition of human UACC62 cells assessed as cell growth at 10^-6 M incubated for 48 hrs by sulforhodamine B assay; settings: UACC-62, 48 h, read-out: Activity
SR [3] = assay: Growth inhibition of human SR cells assessed as cell growth at 10^-8 M incubated for 48 hrs by sulforhodamine B assay; settings: read-out: Activity
K562 = assay: Growth inhibition of human K562 cells assessed as cell growth at 10^-4 M incubated for 48 hrs by sulforhodamine B assay; settings: K562, 48 h, read-out: Activity
[4] = Growth inhibition of human BT549 cells incubated for 48 hrs by sulforhodamine B assay; settings: BT-549, 48 h; how it was run: as §1
[5] = Growth inhibition of human HCT116 cells assessed as cell growth at 10^-7 M incubated for 48 hrs by sulforhodamine B assay; settings: HCT-116, 48 h, read-out: Activity
How it was run: (§2)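 Cells seeded at 5,000–40,000/well according to doubling time and preincubated 24 h at 37 °C, 5% CO2. Time-zero plates were TCA-fixed. DMSO concentrate was diluted in medium with 50 µg/ml gentamicin to give five concentrations (10-fold or ½ log steps), then exposed 48 h. Cells were TCA-fixed, stained with 0.4% SRB and read at 515 nm. Percent growth was taken against time-zero and control; GI50, TGI and LC50 derived.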

SN12C [6] = assay: Growth inhibition of human SN12C cells assessed as cell growth at 10^-5 M incubated for 48 hrs by sulforhodamine B assay; settings: read-out: Activity
NCI-H460 = assay: Growth inhibition of human NCI-H460 cells assessed as cell growth at 10 uM incubated for 48 hrs by sulforhodamine B assay; settings: NCI-H460, 48 h, read-out: Activity
NCI-H322M = assay: Growth inhibition of human NCI-H322M cells assessed as cell growth at 10^-6 M incubated for 48 hrs by sulforhodamine B assay; settings: read-out: Activity
[7] = Growth inhibition of human HOP62 cells assessed as cell growth at 10 uM incubated for 48 hrs by sulforhodamine B assay; settings: HOP-62, 48 h, read-out: Activity
[8] = Growth inhibition of human breast cancer cells incubated for 48 hrs by sulforhodamine B assay; settings: Cancer cell lines; for CC50: read-out: LC50 (the source's name)
A549 = assay: Growth inhibition of human A549/ATCC cells incubated for 48 hrs by sulforhodamine B assay; settings: A549, 48 h; how it was run: as §1
[9] = Growth inhibition of human LOXIMVI cells assessed as cell growth at 10^-5 M incubated for 48 hrs by sulforhodamine B assay; settings: LOX IMVI, read-out: Activity
[10] = Growth inhibition of human COLO205 cells assessed as cell growth at 10^-6 M incubated for 48 hrs by sulforhodamine B assay; settings: COLO 205, 48 h, read-out: Activity; how it was run: as §2
MDA-MB-435 = assay: Growth inhibition of human MDA-MB-435 cells assessed as cell growth at 10^-5 M incubated for 48 hrs by sulforhodamine B assay; settings: MDA-MB-435, 48 h, read-out: Activity
[11] = Growth inhibition of human MOLT4 cells incubated for 48 hrs by sulforhodamine B assay; settings: MOLT-4, 48 h
How it was run: (§3)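 Cells were plated at 5,000–40,000 per well according to doubling time and preincubated 24 h at 37 °C in 5% CO2; time-zero plates were then TCA-fixed. Five concentrations (10-fold or ½-log dilutions, DMSO stock) were incubated 48 h. Cells were TCA-fixed, stained with 0.4% SRB and read at 515 nm. GI50 was taken where [(Ti−Tz)/(C−Tz)]×100 = 50.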

SK-MEL-2 = assay: Growth inhibition of human SK-MEL-2 cells assessed as cell growth at 10 uM incubated for 48 hrs by sulforhodamine B assay; settings: SK-MEL-2, 48 h, read-out: Activity
[12] = Growth inhibition of human MOLT4 cells assessed as cell growth at 10^-6 M incubated for 48 hrs by sulforhodamine B assay; settings: MOLT-4, 48 h, read-out: Activity
[13] = Growth inhibition of human OVCAR8 cells assessed as cell growth at 10 uM incubated for 48 hrs by sulforhodamine B assay; settings: OVCAR-8, 48 h, read-out: Activity
SN12C [14] = assay: Growth inhibition of human SN12C cells assessed as cell growth at 10 uM incubated for 48 hrs by sulforhodamine B assay; settings: read-out: Activity
SR [15] = assay: Growth inhibition of human SR cells assessed as cell growth at 10^-5 M incubated for 48 hrs by sulforhodamine B assay; settings: read-out: Activity
M14 = assay: Growth inhibition of human M14 cells assessed as cell growth at 10^-4 M incubated for 48 hrs by sulforhodamine B assay; settings: M14, 48 h, read-out: Activity
NCI-H522 = assay: Growth inhibition of human NCI-H522 cells incubated for 48 hrs by sulforhodamine B assay; settings: NCI-H522, 48 h; how it was run: as §3
[16] = Growth inhibition of human RXF393 cells assessed as cell growth at 10 uM incubated for 48 hrs by sulforhodamine B assay; settings: RXF 393, 48 h, read-out: Activity
A498 = assay: Growth inhibition of human A498 cells assessed as cell growth at 10^-7 M incubated for 48 hrs by sulforhodamine B assay; settings: A498, 48 h, read-out: Activity; how it was run: as §1
[17] = read-out: LC50 (the source's name)
[18] = read-out: pLC50 (the source's name) (converted)

SMILES: Clc1ccc(-c2nc(Nc3ccc(-c4nc5ccccc5[nH]4)cc3)nc(N3CCOCC3)n2)cc1
- growth at 1 µM (786-0): -78%
- growth at 0.01 µM (SK-MEL-28): 105%
- growth at 0.1 µM [1]: 92%
- growth at 1 µM [2]: -53%
- growth at 0.01 µM (SR [3]): 103%
- growth at 100 µM (K562): -29%
- GI50 ([4]; read-out: GI50): 1.73 µM
- TGI ([4]; read-out: TGI): 3.68 µM
- GI50 ([4]; read-out: pGI50 (converted)): 1.74 µM
- TGI ([4]; read-out: pTGI (converted)): 3.72 µM
- growth at 0.1 µM [5]: 93%
- growth at 10 µM (SN12C [6]): -77%
- growth at 10 µM (NCI-H460): -80.3%
- growth at 1 µM (NCI-H322M): 2%
- growth at 10 µM [7]: -73.9%
- GI50 [8]: 0.62 µM
- TGI [8]: 1.86 µM
- CC50 [8]: > 100 µM
- GI50 (A549; read-out: GI50): 0.666 µM
- CC50 (A549; [17]): 5.54 µM
- TGI (A549; read-out: TGI): 2.13 µM
- GI50 (A549; read-out: pGI50 (converted)): 0.661 µM
- CC50 (A549; [18]): 5.5 µM
- TGI (A549; read-out: pTGI (converted)): 2.14 µM
- growth at 10 µM [9]: -70%
- growth at 1 µM [10]: 2%
- growth at 10 µM (MDA-MB-435): -98%
- GI50 ([11]; read-out: GI50): 0.217 µM
- TGI ([11]; read-out: TGI): 0.573 µM
- GI50 ([11]; read-out: pGI50 (converted)): 0.219 µM
- TGI ([11]; read-out: pTGI (converted)): 0.575 µM
- growth at 10 µM (SK-MEL-2): -71.3%
- growth at 1 µM [12]: -29%
- growth at 10 µM [13]: -73.8%
- growth at 10 µM (SN12C [14]): -79.5%
- growth at 10 µM (SR [15]): -21%
- growth at 100 µM (M14): -35%
- GI50 (NCI-H522; read-out: GI50): 1.5 µM
- TGI (NCI-H522; read-out: TGI): 3.19 µM
- GI50 (NCI-H522; read-out: pGI50 (converted)): 1.51 µM
- TGI (NCI-H522; read-out: pTGI (converted)): 3.16 µM
- growth at 10 µM [16]: -91.1%
- growth at 0.1 µM (A498): 82%

SMILES: c1ccc2[nH]c(-c3ccc(Nc4nc(N5CCCCC5)nc(N5CCOCC5)n4)cc3)nc2c1
- growth at 1 µM (786-0): 79%
- growth at 0.01 µM (SK-MEL-28): 100%
- growth at 0.1 µM [1]: 86%
- growth at 1 µM [2]: 92%
- growth at 0.01 µM (SR [3]): 95%
- growth at 100 µM (K562): 1%
- GI50 ([4]; read-out: GI50): 2.07 µM
- CC50 [4, 17]: 92.7 µM
- TGI ([4]; read-out: TGI): 5.2 µM
- GI50 ([4]; read-out: pGI50 (converted)): 2.09 µM
- CC50 [4, 18]: 93.3 µM
- TGI ([4]; read-out: pTGI (converted)): 5.25 µM
- growth at 0.1 µM [5]: 94%
- growth at 10 µM (SN12C [6]): 32%
- growth at 10 µM (NCI-H460): 0.81%
- growth at 1 µM (NCI-H322M): 93%
- growth at 10 µM [7]: -45.2%
- GI50 [8]: 2.36 µM
- TGI [8]: 6.72 µM
- CC50 [8]: 92.7 µM
- GI50 (A549; read-out: GI50): 3.27 µM
- CC50 (A549; [17]): > 100 µM
- TGI (A549; read-out: TGI): 13.2 µM
- GI50 (A549; read-out: pGI50 (converted)): 3.24 µM
- CC50 (A549; [18]): > 100 µM
- TGI (A549; read-out: pTGI (converted)): 13.2 µM
- growth at 10 µM [9]: -72%
- growth at 1 µM [10]: 92%
- growth at 10 µM (MDA-MB-435): -48%
- GI50 ([11]; read-out: GI50): 2.73 µM
- CC50 [11, 17]: > 100 µM
- TGI ([11]; read-out: TGI): 7.89 µM
- GI50 ([11]; read-out: pGI50 (converted)): 2.75 µM
- CC50 [11, 18]: > 100 µM
- TGI ([11]; read-out: pTGI (converted)): 7.94 µM
- growth at 10 µM (SK-MEL-2): -20.6%
- growth at 1 µM [12]: 97%
- growth at 10 µM [13]: 45.7%
- growth at 10 µM (SN12C [14]): 52.4%
- growth at 10 µM (SR [15]): -14%
- growth at 100 µM (M14): -70%
- GI50 (NCI-H522; read-out: GI50): 2.36 µM
- CC50 (NCI-H522; [17]): > 100 µM
- TGI (NCI-H522; read-out: TGI): 6.22 µM
- GI50 (NCI-H522; read-out: pGI50 (converted)): 2.34 µM
- CC50 (NCI-H522; [18]): > 100 µM
- TGI (NCI-H522; read-out: pTGI (converted)): 6.17 µM
- growth at 10 µM [16]: -56.1%
- growth at 0.1 µM (A498): 81%
